Active and inactive are the calls of the source. No cut-off for these calls is given here.
Legend:
[1] = biological target: Kallikrein-7 (Homo sapiens) (UniProt P49862); assay: Inhibition of N-terminal SUMO and His6-tagged human KLK7 assessed as reduction in vaspin-N-terminal cleavage using compound pre-treated KLK7 incubated for 60 mins by Coomassie-staining based SDS-PAGE method
In short: (§1)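 KLK7 was pre-treated with 1 mM compound (10 % DMSO, 37 °C, 30 min) and concentrated on a 5 kDa spin column. It was then mixed with vaspin at a 3:1 molar ratio (3.15 μM KLK7, 1.05 μM vaspin) in 50 mM Tris, 150 mM NaCl, pH 8.0 (elsewhere stated as pH 7.5) at room temperature for up to 60 min. Time-point samples were boiled 5 min in reducing SDS buffer, run on 12 % gels and Coomassie-stained.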

[2] = biological target: Kallikrein-7 (Homo sapiens) (UniProt P49862); assay: Inhibition of N-terminal SUMO and His6-tagged human KLK7 expressed in Escherichia coli Rosetta (DE3) pLysS assessed as reduction in covalent KLK7-vaspin complex formation using compound pre-treated KLK7 incubated for 60 mins by Coomassie-staining based SDS-PAGE method; in short: as §1
[3] = biological target: Kallikrein-7 (Homo sapiens) (UniProt P49862); assay: Inhibition of N-terminal SUMO and His6-tagged human KLK7 assessed as protease activity by measuring fluorogenic peptide substrate NFF-3 cleavage (reference value: >400 pmol/(min.ug)
[4] = biological target: Kallikrein-7 (Homo sapiens) (UniProt P49862); assay: Covalent binding affinity to of N-terminal SUMO and His6-tagged human KLK7 expressed in Escherichia coli Rosetta (DE3) pLysS assessed as compound binding to His57 of catalytic triad by mass spectrometry
[5] = Stability in 100% DMSO at -20 degC for several months by ESI-MS and 1H NMR spectroscopy; type: physicochemical

Chain of Kallikrein-7 (Homo sapiens) (P49862 30-253 limits assumed): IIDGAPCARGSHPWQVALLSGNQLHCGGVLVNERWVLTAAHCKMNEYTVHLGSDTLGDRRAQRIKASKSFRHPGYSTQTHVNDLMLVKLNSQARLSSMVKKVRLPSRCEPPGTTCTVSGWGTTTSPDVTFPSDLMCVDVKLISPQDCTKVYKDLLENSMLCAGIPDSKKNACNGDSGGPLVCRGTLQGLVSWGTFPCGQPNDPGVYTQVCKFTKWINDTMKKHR

SMILES | inhibition [1] | inhibition [2] | Activity [3] [pmol/min/µg] | Activity [4] | Stability [5]
O=C(Oc1cccc(I)c1)c1cc2cc(CCl)ccc2oc1=O | inactive | Active | < 0.1 |  | 
O=C(Oc1cccc(Br)c1)c1cc2cc(CCl)ccc2oc1=O | inactive | Active | < 0.1 | Active | Stable
O=C(Oc1cccc(Cl)c1)c1cc2cc(CCl)ccc2oc1=O | inactive | Active | < 0.1 |  | 
